Experimental data published in ChEMBL document CHEMBL1146538, “Antioxidative glycosides from the leaves of Ligustrum robustum” (J Nat Prod, 2003).
Active and inactive are the calls of the source. The rule behind the calls is not given here.

tested on: not listed separately; assay: (§1) Antioxidant activity assessed as inhibition of AAPH-induced hemolysis in rat RBC after 3 hrs; format: functional, cell-based; conditions: erythrocyte
How it was run: (§2)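 Rat blood drawn from abdominal aorta; RBC separated by centrifugation (2500 rpm, 10 min), washed three times with five volumes PBS pH 7.4. 2 mL RBC suspension mixed with 2 mL PBS containing varying glycoside amounts, then 1 mL of 400 mM AAPH in PBS; shaken at 37 °C for 3 h. Diluted with 8 mL PBS, centrifuged, supernatant A540 read; % inhibition versus control.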

| Compound | IC50 |
| --- | --- |
| O=c1cc(-c2ccc(O)cc2)oc2cc(O[C@@H]3O[C@H](CO)[C@@H](O)[C@H](O)[C@H]3O)cc(O)c12 [APIGETRIN] | 88.4 µM |
| C[C@@H]1O[C@@H](O[C@@H]2[C@@H](O)[C@@H](O)[C@H](O[C@@H]3[C@@H](O)[C@H](OCCc4ccc(O)c(O)c4)O[C@H](CO)[C@H]3OC(=O)/C=C/c3ccc(O)c(O)c3)O[C@H]2C)[C@H](O)[C@H](O)[C@H]1O [LIGUPURPUROSIDE A] | 26.3 µM |
| C[C@@H]1O[C@@H](O[C@@H]2[C@@H](O)[C@@H](O)[C@H](O[C@@H]3[C@@H](O)[C@H](OCCc4ccc(O)cc4)O[C@H](CO)[C@H]3OC(=O)/C=C/c3ccc(O)cc3)O[C@H]2C)[C@H](O)[C@H](O)[C@H]1O [LIGUPURPUROSIDE B] | 80.4 µM |
| C/C(=C\CO[C@@H]1O[C@H](CO)[C@@H](OC(=O)/C=C/c2ccc(O)cc2)[C@H](O[C@@H]2O[C@@H](C)[C@H](O)[C@@H](O)[C@H]2O)[C@H]1O)C/C=C\C(C)(C)O [LIGUROBUSTOSIDE I] | 340 µM |
| C[C@@H]1O[C@@H](O[C@@H]2[C@@H](O)[C@H](OCCc3ccc(O)cc3)O[C@H](COC(=O)/C=C/c3ccc(O)cc3)[C@H]2O)[C@H](O)[C@H](O)[C@H]1O [OSMANTHUSIDE B6] | 91.7 µM |
| C[C@@H]1O[C@@H](O[C@@H]2[C@@H](O)[C@H](OCCc3ccc(O)cc3)O[C@H](CO)[C@H]2OC(=O)/C=C/c2ccc(O)cc2)[C@H](O)[C@H](O)[C@H]1O [OSMANTHUSIDE B] | 160 µM |
| Cc1c(C)c2c(c(C)c1O)CCC(C)(C(=O)O)O2 (centres undefined) [TROLOX] | 101 µM |
| C[C@@H]1O[C@@H](O[C@@H]2[C@@H](O)[C@@H](O)[C@H](O[C@@H]3[C@@H](O)[C@H](OCCc4ccc(O)cc4)O[C@H](CO)[C@H]3O)O[C@H]2C)[C@H](O)[C@H](O)[C@H]1O [LIGUROBUSTOSIDE M] | 134 µM |
| C[C@@H]1O[C@@H](O[C@H]2[C@H](Oc3cc(O)c4c(=O)cc(-c5ccc(O)cc5)oc4c3)O[C@H](CO)[C@@H](O)[C@@H]2O)[C@H](O)[C@H](O)[C@H]1O [RHOIFOLIN] | 95.9 µM |
| C[C@@H]1O[C@@H](O[C@@H]2[C@@H](O)[C@@H](O)[C@H](O[C@@H]3[C@@H](O)[C@H](OCCc4ccc(O)cc4)O[C@H](CO)[C@H]3OC(=O)/C=C/c3ccc(O)c(O)c3)O[C@H]2C)[C@H](O)[C@H](O)[C@H]1O [LIGUROBUSTOSIDE N] | 21.8 µM |
| C[C@@H]1O[C@@H](O[C@@H]2[C@@H](O)[C@H](OCCc3ccc(O)c(O)c3)O[C@H](CO)[C@H]2OC(=O)/C=C/c2ccc(O)c(O)c2)[C@H](O)[C@H](O)[C@H]1O [ACETOSIDE] | 28 µM |

tested on: Erythrocyte; assay: as §1; format: functional, cell-based; conditions: not given; how it was run: as §2

| Compound | Activity |
| --- | --- |
| CC(C)=CCC/C(C)=C/CO[C@@H]1O[C@H](CO)[C@@H](OC(=O)/C=C/c2ccc(O)cc2)[C@H](O[C@@H]2O[C@@H](C)[C@H](O)[C@@H](O)[C@H]2O)[C@H]1O | inactive |
| CC(C)=CCC/C(C)=C/CO[C@@H]1O[C@H](COC(=O)/C=C/c2ccc(O)cc2)[C@@H](O)[C@H](O[C@@H]2O[C@@H](C)[C@H](O)[C@@H](O)[C@H]2O)[C@H]1O | inactive |
| C=C(C)C(=O)CC/C(C)=C/CO[C@@H]1O[C@H](CO)[C@@H](OC(=O)/C=C/c2ccc(O)cc2)[C@H](O[C@@H]2O[C@@H](C)[C@H](O)[C@@H](O)[C@H]2O)[C@H]1O | inactive |
